In ChEMBL document CHEMBL3585281, “Antibacterial Labdane Diterpenoids from Vitex vestita” (2015):
≈ marks a conversion by molar mass, not a printed value. Blank lines part the entries; values can stand above or below the compound they belong to.

How the values were obtained:
Format in all cases: functional
[1] = system: HCT-116; assay: Cytotoxicity against human HCT116 cells assessed as growth inhibition at 10^-6 M after 72 hrs by MTS assay relative to control; conditions: HCT-116, 72 h, read-out: GI
Outline: (§1)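 Cells from ATCC; HCT-116 grown in RPMI 1640 and MRC5 in DMEM, each with 10% FCS and 1% glutamine, 37 °C, 5% CO2. Seeded at 2.5 × 10^3 cells/well, cultured 24 h, then exposed to compounds at 1 and 10 μM final for 72 h. MTS read-out, absorbance 490 nm; percent index from treated/control OD490 × 100, three experiments.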

[2] = system: MRC5; assay: Cytotoxicity against human MRC5 cells assessed as growth inhibition at 10^-5 M after 72 hrs by MTS assay relative to control; conditions: MRC5, 72 h, read-out: GI; outline: as §1
[3] = system: MRC5; assay: Cytotoxicity against human MRC5 cells assessed as growth inhibition at 10^-6 M after 72 hrs by MTS assay relative to control; conditions: MRC5, 72 h, read-out: GI; outline: as §1
[4] = system: HCT-116; assay: Cytotoxicity against human HCT116 cells assessed as growth inhibition at 10^-5 M after 72 hrs by MTS assay relative to control; conditions: HCT-116, 72 h, read-out: GI; outline: as §1
[5] = system: Staphylococcus aureus; assay: Antibacterial activity against Staphylococcus aureus CIP 483 after 18 hrs by agar dilution method; conditions: CIP 483, 18 h
Outline: (§2)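 Agar-dilution MIC against Gram-positive strains. Compounds in DMSO, geometric dilutions giving final 100−0.75 mg/L in Mueller Hinton agar. Strains grown 18 h at 37 °C in trypticase soy broth, diluted in sterile water, spotted by Steers inoculator (about 1000 UFC/spot). Plates incubated 18 h at 37 °C; DMSO blank; ofloxacin positive control. MIC = lowest concentration with no visible growth.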

[6] = system: Staphylococcus intermedius; assay: Antibacterial activity against Staphylococcus intermedius N987 after 18 hrs by agar dilution method; conditions: N987, 18 h; outline: as §2
[7] = system: Listeria monocytogenes; assay: Antibacterial activity against Listeria monocytogenes CIP 103575 after 18 hrs by agar dilution method; conditions: CIP 103575, 18 h; outline: as §2
[8] = system: Staphylococcus aureus; assay: Antibacterial activity against Staphylococcus aureus ATCC 25923 after 18 hrs by agar dilution method; conditions: ATCC 25923, 18 h; outline: as §2
[9] = system: Staphylococcus aureus; assay: Antibacterial activity against Staphylococcus aureus CRBIP 2121 after 18 hrs by agar dilution method; conditions: CRBIP 2121, 18 h; outline: as §2
[10] = system: Bacillus cereus; assay: Antibacterial activity against Bacillus cereus CIP 6624 after 18 hrs by agar dilution method; conditions: CIP 6624, 18 h; outline: as §2
[11] = system: Staphylococcus aureus; assay: Antibacterial activity against Staphylococcus aureus CIP 5710 after 18 hrs by agar dilution method; conditions: CIP 5710, 18 h; outline: as §2
[12] = system: Mammaliicoccus sciuri; assay: Antibacterial activity against Staphylococcus sciuri N993 after 18 hrs by agar dilution method; conditions: N993, 18 h; outline: as §2
[13] = system: Listeria monocytogenes; assay: Antibacterial activity against Listeria monocytogenes N783 after 18 hrs by agar dilution method; conditions: N783, 18 h; outline: as §2
[14] = system: Enterococcus avium; assay: Antibacterial activity against Enterococcus avium CIP 104053 after 18 hrs by agar dilution method; conditions: CIP 104053, 18 h; outline: as §2
[15] = system: Staphylococcus aureus; assay: Antibacterial activity against Staphylococcus aureus ATCC 9144 oxford after 18 hrs by agar dilution method; outline: as §2
[16] = system: Listeria monocytogenes; assay: Antibacterial activity against Listeria monocytogenes N836 after 18 hrs by agar dilution method; conditions: N836, 18 h; outline: as §2
[17] = system: Enterococcus faecalis; assay: Antibacterial activity against Enterococcus faecalis N518 after 18 hrs by agar dilution method; conditions: N518, 18 h; outline: as §2
[18] = system: Enterococcus faecium; assay: Antibacterial activity against Enterococcus faecium CIP 103014 after 18 hrs by agar dilution method; conditions: CIP 103014, 18 h; outline: as §2
[19] = system: Listeria innocua; assay: Antibacterial activity against Listeria innocua E044 after 18 hrs by agar dilution method; conditions: E044, 18 h; outline: as §2
[20] = system: Listeria monocytogenes; assay: Antibacterial activity against Listeria monocytogenes N851 after 18 hrs by agar dilution method; conditions: N851, 18 h; outline: as §2
[21] = system: Staphylococcus epidermidis; assay: Antibacterial activity against Staphylococcus epidermidis CIP 53124 after 18 hrs by agar dilution method; conditions: CIP 53124, 18 h; outline: as §2
[22] = system: Enterococcus faecium; assay: Antibacterial activity against Enterococcus faecium CIP 107387 after 18 hrs by agar dilution method; conditions: CIP 107387, 18 h; outline: as §2
[23] = system: Staphylococcus aureus; assay: Antibacterial activity against Staphylococcus aureus CIP 7625 after 18 hrs by agar dilution method; conditions: CIP 7625, 18 h; outline: as §2
[24] = system: Staphylococcus saprophyticus; assay: Antibacterial activity against Staphylococcus saprophyticus E260 after 18 hrs by agar dilution method; conditions: E260, 18 h; outline: as §2
[25] = system: Enterococcus gallinarum; assay: Antibacterial activity against Enterococcus gallinarum N489 after 18 hrs by agar dilution method; conditions: N489, 18 h; outline: as §2
[26] = system: Enterococcus casseliflavus; assay: Antibacterial activity against Enterococcus casseliflavus N487 after 18 hrs by agar dilution method; conditions: N487, 18 h; outline: as §2
[27] = system: Enterococcus gallinarum; assay: Antibacterial activity against Enterococcus gallinarum N492 after 18 hrs by agar dilution method; conditions: N492, 18 h; outline: as §2
[28] = system: Bacillus spizizenii; assay: Antibacterial activity against Bacillus subtilis ATCC 6633 after 18 hrs by agar dilution method; conditions: ATCC 6633, 18 h; outline: as §2
[29] = system: Enterococcus casseliflavus; assay: Antibacterial activity against Enterococcus casseliflavus CIP 103018 after 18 hrs by agar dilution method; conditions: CIP 103018, 18 h; outline: as §2
[30] = system: Enterococcus faecalis; assay: Antibacterial activity against Enterococcus faecalis CIP 103214 after 18 hrs by agar dilution method; conditions: CIP 103214, 18 h; outline: as §2
[31] = system: Enterococcus faecalis; assay: Antibacterial activity against Enterococcus faecalis N520 after 18 hrs by agar dilution method; conditions: N520, 18 h; outline: as §2
[32] = system: Enterococcus durans; assay: Antibacterial activity against Enterococcus durans CIP 104999 after 18 hrs by agar dilution method; conditions: CIP 104999, 18 h; outline: as §2
[33] = system: Staphylococcus lugdunensis; assay: Antibacterial activity against Staphylococcus lugdunensis ATCC 43809 after 18 hrs by agar dilution method; conditions: ATCC 43809, 18 h; outline: as §2
[34] = system: Enterococcus faecium; assay: Antibacterial activity against Enterococcus faecium N823 after 18 hrs by agar dilution method; conditions: N823, 18 h; outline: as §2
[35] = system: Bacillus cereus; assay: Antibacterial activity against Bacillus cereus N349 after 18 hrs by agar dilution method; conditions: N349, 18 h; outline: as §2
[36] = system: Enterococcus faecalis; assay: Antibacterial activity against Enterococcus faecalis N491 after 18 hrs by agar dilution method; conditions: N491, 18 h; outline: as §2
[37] = system: Enterococcus gallinarum; assay: Antibacterial activity against Enterococcus gallinarum CIP 105985 after 18 hrs by agar dilution method; conditions: CIP 105985, 18 h; outline: as §2
[38] = system: Enterococcus faecium; assay: Antibacterial activity against Enterococcus faecium N733 after 18 hrs by agar dilution method; conditions: N733, 18 h; outline: as §2
[39] = system: Bacillus cereus; assay: Antibacterial activity against Bacillus cereus N190 after 18 hrs by agar dilution method; conditions: N190, 18 h; outline: as §2
[40] = system: Staphylococcus aureus; assay: Antibacterial activity against Staphylococcus aureus CIP 53156 after 18 hrs by agar dilution method; conditions: CIP 53156, 18 h; outline: as §2
[41] = system: Bacillus cereus; assay: Antibacterial activity against Bacillus cereus N258 after 18 hrs by agar dilution method; conditions: N258, 18 h; outline: as §2
[42] = system: Staphylococcus saprophyticus; assay: Antibacterial activity against Staphylococcus saprophyticus CIP 76125 after 18 hrs by agar dilution method; conditions: CIP 76125, 18 h; outline: as §2
[43] = system: Staphylococcus haemolyticus; assay: Antibacterial activity against Staphylococcus haemolyticus CIP 8156 after 18 hrs by agar dilution method; conditions: CIP 8156, 18 h; outline: as §2
[44] = system: Corynebacterium striatum; assay: Antibacterial activity against Corynebacterium striatum N840 after 18 hrs by agar dilution method; conditions: N840, 18 h; outline: as §2
[45] = system: Enterococcus faecium; assay: Antibacterial activity against Enterococcus faecium N490 after 18 hrs by agar dilution method; conditions: N490, 18 h; outline: as §2
[46] = system: Staphylococcus aureus; assay: Antibacterial activity against Staphylococcus aureus CIP 53154 after 18 hrs by agar dilution method; conditions: CIP 53154, 18 h; outline: as §2
[47] = system: Enterococcus faecalis; assay: Antibacterial activity against Enterococcus faecalis CIP 104676 after 18 hrs by agar dilution method; conditions: CIP 104676, 18 h; outline: as §2
[48] = system: Streptococcus agalactiae; assay: Antibacterial activity against Streptococcus agalactiae CIP 103227 after 18 hrs by agar dilution method; conditions: ATCC 13813, 18 h; outline: as §2
[49] = system: Enterococcus hirae; assay: Antibacterial activity against Enterococcus hirae CIP 5855 after 18 hrs by agar dilution method; conditions: CIP 5855, 18 h; outline: as §2
[50] = system: Enterococcus faecium; assay: Antibacterial activity against Enterococcus faecium N507 after 18 hrs by agar dilution method; conditions: N507, 18 h; outline: as §2

SMILES: C=C1C[C@@H](O)[C@H]2C(C)(C)CCC[C@]2(C)[C@H]1CCC1=CC(=O)OC1O (stereo partly drawn)
inhibition of growth at 1 µM [1]: 0%
inhibition of growth at 10 µM [2]: 28%
inhibition of growth at 1 µM [3]: 5%
inhibition of growth at 10 µM [4]: 38%

SMILES: C=C1C[C@@H](O)[C@H]2C(C)(C)CCC[C@]2(C)[C@H]1C[C@H](O)C1=CC(=O)OC1O (stereo partly drawn)
inhibition of growth at 1 µM [1]: 0%
inhibition of growth at 10 µM [2]: 0%
inhibition of growth at 1 µM [3]: 0%
inhibition of growth at 10 µM [4]: 66%

MIC [5]: 12 µM (≈ 4.01 µg/mL)
MIC [6]: 12 µM (≈ 4.01 µg/mL)
MIC [7]: 24 µM (≈ 8.03 µg/mL)
MIC [8]: 24 µM (≈ 8.03 µg/mL)
MIC [9]: 12 µM (≈ 4.01 µg/mL)
MIC [10]: 12 µM (≈ 4.01 µg/mL)
MIC [11]: 24 µM (≈ 8.03 µg/mL)
MIC [12]: 48 µM (≈ 16.1 µg/mL)
MIC [13]: 48 µM (≈ 16.1 µg/mL)
MIC [14]: 48 µM (≈ 16.1 µg/mL)
MIC [15]: 24 µM (≈ 8.03 µg/mL)
MIC [16]: 24 µM (≈ 8.03 µg/mL)
MIC [17]: 96 µM (≈ 32.1 µg/mL)
MIC [18]: 96 µM (≈ 32.1 µg/mL)
MIC [19]: 48 µM (≈ 16.1 µg/mL)
MIC [20]: 48 µM (≈ 16.1 µg/mL)
MIC [21]: 12 µM (≈ 4.01 µg/mL)
MIC [22]: 96 µM (≈ 32.1 µg/mL)
MIC [23]: 24 µM (≈ 8.03 µg/mL)
MIC [24]: 24 µM (≈ 8.03 µg/mL)
MIC [25]: 24 µM (≈ 8.03 µg/mL)
MIC [26]: 96 µM (≈ 32.1 µg/mL)
MIC [27]: 48 µM (≈ 16.1 µg/mL)
MIC [28]: 6 µM (≈ 2.01 µg/mL)
MIC [29]: 96 µM (≈ 32.1 µg/mL)
MIC [30]: 96 µM (≈ 32.1 µg/mL)
MIC [31]: 48 µM (≈ 16.1 µg/mL)
MIC [32]: 24 µM (≈ 8.03 µg/mL)
MIC [33]: 24 µM (≈ 8.03 µg/mL)
MIC [34]: 96 µM (≈ 32.1 µg/mL)
MIC [35]: 6 µM (≈ 2.01 µg/mL)
MIC [36]: 24 µM (≈ 8.03 µg/mL)
MIC [37]: 96 µM (≈ 32.1 µg/mL)
MIC [38]: 96 µM (≈ 32.1 µg/mL)
MIC [39]: 6 µM (≈ 2.01 µg/mL)
MIC [40]: 12 µM (≈ 4.01 µg/mL)
MIC [41]: 6 µM (≈ 2.01 µg/mL)
MIC [42]: 24 µM (≈ 8.03 µg/mL)
MIC [44]: 24 µM (≈ 8.03 µg/mL)
MIC [45]: 48 µM (≈ 16.1 µg/mL)
MIC [46]: 24 µM (≈ 8.03 µg/mL)
MIC [47]: 24 µM (≈ 8.03 µg/mL)
MIC [48]: 12 µM (≈ 4.01 µg/mL)
MIC [49]: 96 µM (≈ 32.1 µg/mL)
MIC [50]: 96 µM (≈ 32.1 µg/mL)
SMILES: C=C1CC[C@H]2C(C)(C)CCC[C@]2(C)[C@H]1C[C@@H](O)C1=CC(=O)OC1O (stereo partly drawn)
inhibition of growth at 1 µM [1]: 0%
inhibition of growth at 10 µM [2]: 95%
inhibition of growth at 1 µM [3]: 22%
MIC [43]: 6 µM (≈ 2.01 µg/mL)
inhibition of growth at 10 µM [4]: 87%
